Laboratory results published in ChEMBL document CHEMBL4007438, “Discovery of Competitive and Noncompetitive Ligands of the Organic Cation Transporter 1 (OCT1; SLC22A1)” (J Med Chem, 2017).

Assays:
[1] = target: T1, Solute carrier family 22 member 1 (Homo sapiens, UniProt O15245); experiment: (§1) Inhibition of human OCT1 expressed in HEK293 cells assessed as decrease in uptake of ASP+ after 2 mins by fluorescence assay; type: cell-based
T1 sequence (O15245 whole entry): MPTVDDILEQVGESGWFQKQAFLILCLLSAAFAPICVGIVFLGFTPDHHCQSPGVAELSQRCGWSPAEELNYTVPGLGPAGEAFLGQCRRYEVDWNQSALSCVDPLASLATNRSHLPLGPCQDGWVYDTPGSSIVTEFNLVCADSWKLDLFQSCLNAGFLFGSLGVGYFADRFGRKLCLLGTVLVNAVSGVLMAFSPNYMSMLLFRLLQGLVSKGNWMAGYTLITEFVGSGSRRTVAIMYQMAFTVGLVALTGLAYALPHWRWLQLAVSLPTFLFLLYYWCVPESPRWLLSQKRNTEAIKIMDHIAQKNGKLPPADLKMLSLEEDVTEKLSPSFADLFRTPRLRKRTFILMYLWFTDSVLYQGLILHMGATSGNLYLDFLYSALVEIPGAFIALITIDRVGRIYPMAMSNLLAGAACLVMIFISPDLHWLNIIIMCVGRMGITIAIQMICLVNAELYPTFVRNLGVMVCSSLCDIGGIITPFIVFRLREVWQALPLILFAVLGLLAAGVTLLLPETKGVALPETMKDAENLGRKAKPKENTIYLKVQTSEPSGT
Summary of the method: (§2)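 Human OCT1-overexpressing HEK-293 cells (48 h growth, ~90% confluent) were incubated 2 min at 37°C in HBSS with 2 µM ASP+ and serially diluted inhibitor. IC50 was obtained by curve fitting.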

[2] = target: T1, Solute carrier family 22 member 1; experiment: Competitive inhibition of human OCT1 expressed in HEK293 cells assessed as decrease in uptake of ASP+ after 2 mins by Lineweaver-Burk plot analysis; type: cell-based; conditions: hek293, 2 min
Summary of the method: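 HEK-293 cells stably overexpressing human OCT1 (kept in DMEM, 10% FBS, 75 µg/ml hygromycin B) were grown 48 h to ~90% confluence. They were exposed for 2 min at 37°C to HBSS with serial dilutions of ASP+ plus inhibitor at 4 fixed concentrations. Fluorescence was read at ex 485/em 585 nm. Reciprocal uptake at each inhibitor level was fitted by linear regression.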

[3] = target: T1, Solute carrier family 22 member 1; experiment: Competitive inhibition of human OCT1 expressed in HEK293 cells assessed as decrease in uptake of ASP+ after 2 mins by Lineweaver-Burk plot analysis; conditions: hek293, 2 min
OCT1 (SLC22A1) = target: T2, OCT1 (SLC22A1) (Homo sapiens, UniProt O15245); experiment: as §1; type: cell-based; conditions: human, HEK293 cells that express human OCT1, probe ASP+; summary of the method: as §2
T2 sequence (O15245 whole entry): T1 sequence (O15245 whole entry)

[4] = target: T1, Solute carrier family 22 member 1; experiment: Inhibition of human OCT1 expressed in HEK293 cells assessed as decrease in uptake of YM155 after 1 min
[5] = target: T1, Solute carrier family 22 member 1; experiment: Ratio of Kii for human OCT1-ASP+-inhibitor complex to Kis for human OCT1-inhibitor complex by Lineweaver-Burk plot analysis

Compound | IC50 [1] | further results
COC1=CC(=O)C[C@@H](C)[C@]12Oc1c(Cl)c(OC)cc(OC)c1C2=O [GRISEOFULVIN] | 7.3 µM | 
Clc1cccc(Cl)c1N=C1NCCN1 [CLONIDINE] | 19 µM | 
Clc1ccc(C(OCCN2CCCCC2)c2ccccc2)cc1 (centres undefined) [CLOPERASTINE] | 14.9 µM | 
Clc1ccccc1C(c1ccccc1)(c1ccccc1)n1ccnc1 [CLOTRIMAZOLE] | 12 µM | 
CCN(CC)CCNC(C(=O)OCCC(C)C)c1ccccc1 (centres undefined) [CAMYLOFIN] | 9.12 µM | 
COc1ccc2c(c1)[C@]13CCCC[C@@H]1[C@H](C2)N(C)CC3 [DEXTROMETHORPHAN] | 10.5 µM | 
CCN(CC)CCOCCOC(=O)C1(c2ccccc2)CCCC1 [CARBETAPENTANE] | 1.55 to 1.6 µM | 
Cc1cc(C(C#N)c2ccc(Cl)cc2)c(Cl)cc1NC(=O)c1cc(I)cc(I)c1O (centres undefined) [CLOSANTEL] | 3 µM | 
N=C(N)N/N=C/c1c(Cl)cccc1Cl [GUANABENZ] | 4.85 µM | 
Oc1c(Cl)cc(Cl)cc1Sc1cc(Cl)cc(Cl)c1O [BITHIONOL] | 2.23 µM | 
CC(=O)N1CCN(c2ccc(OCC3COC(Cn4ccnc4)(c4ccc(Cl)cc4Cl)O3)cc2)CC1 (centres undefined) [KETOCONAZOLE] | 2.6 µM | 
Nc1c2c(nc3ccccc13)CCCC2 [TACRINE] | 21.7 µM | inhibition (INH) [2]: Active; inhibition (INH) [3]: Active
CCc1nc(N)nc(N)c1-c1ccc(Cl)cc1 [PYRIMETHAMINE] | 13.6 µM | 
CCN(CC)C(C)CN1c2ccccc2Sc2ccccc21 (centres undefined) [ETHOPROPAZINE] | 20.5 µM | inhibition (INH) [2]: Active; inhibition (INH) [3]: Active
COc1cc2nc(N(C)CCCNC(=O)C3CCCO3)nc(N)c2cc1OC (centres undefined) [ALFUZOSIN] | 14.9 µM | 
Oc1ccc(Cl)cc1Cc1cc(Cl)ccc1O [DICHLOROPHEN] | 8.41 µM | 
c1ccc(CC2NCCc3ccccc32)cc1 (centres undefined) | 82.1 µM | inhibition (INH) [2]: Active
CN/C(=N/CCSCc1nc[nH]c1C)NC#N [CIMETIDINE] |  | inhibition at 2 min (OCT1 (SLC22A1)): 4.13%; IC50 [4]: 149 µM
CC(CCc1ccc(O)cc1)NCCc1ccc(O)c(O)c1 (centres undefined) [DOBUTAMINE] | 4.17 µM | 
COc1ccccc1OCCNCC(O)COc1cccc2[nH]c3ccccc3c12 (centres undefined) [CARVEDILOL] | 3.4 to 3.43 µM | 
CCN(CC)CCNC(=O)c1c(C)[nH]c(/C=C2\C(=O)Nc3ccc(F)cc32)c1C [SUNITINIB] | 6.1 µM | 
CCCNCC(O)COc1ccccc1C(=O)CCc1ccccc1 (centres undefined) [PROPAFENONE] | 15.5 µM | 
Cc1ncc(C[n+]2csc(CCO)c2C)c(N)n1 [THIAMINE ION] | 4350 µM | inhibition at 2 min (OCT1 (SLC22A1)): -1.5%; Ratio [5]: 95.6
CNCCCN1c2ccccc2CCc2ccccc21 [DESIPRAMINE] | 9.18 µM | 
CN(C)CCCN1c2ccccc2CCc2ccccc21 [IMIPRAMINE] | 7.95 µM | 
CN(C)CCC=C1c2ccccc2COc2ccccc21 [DOXEPIN] | 11.2 µM | 
